Experimental data from publication PMC9474599 (Immunity, 2022).
“Also recorded” adds a separate entry of the source. *1 amine or outer side, *2 acyl side, *3 side chain or, on linkers, in order; H or OH if unused. Where a SMILES comes first, the peptide text is derived from it. Bridges are numbered along the chain shown (N, C = ends). Where no end group is shown, it is not given here. [ ]: non-standard residue; d: D form. The star is where a group is joined. X1 = CC(=O)NC(C(=O)OC(C(C)C)C(N[*:1])C(=O)[*:2])C(O)C(C)C; Biotin = O=C1N[C@H]2[C@H](CS[C@H]2CCCCC(=O)*)N1; PhLac = O=C(O)[CH](O)Cc1ccccc1; NMeT = CN[CH](C(=O)O)[CH](C)O; NMeA = CN[CH](C)C(=O)O; NMeDha = C=C(NC)C(=O)O

Experiments:
bone marrow neutrophils [1] = experiment: Western blot of IL-1β release from neutrophils; format: cell-based, mouse; conditions: for Inhibition of hBD3-mediated IL-1β release: WT neutrophils, inhibitor 10μM added together with LTA, n=3
Mrgpra2b-GFP [2] = target: T1, Mrgpra2b-GFP (Mus musculus, UniProt Q91WW4); experiment: co-IP of biotin-hBD3 with Mrgpra2b-GFP; format: binding; conditions: 10μM biotin-hBD3, 4°C overnight, anti-GFP beads, anti-biotin western blot
T1 sequence (Q91WW4 1-305): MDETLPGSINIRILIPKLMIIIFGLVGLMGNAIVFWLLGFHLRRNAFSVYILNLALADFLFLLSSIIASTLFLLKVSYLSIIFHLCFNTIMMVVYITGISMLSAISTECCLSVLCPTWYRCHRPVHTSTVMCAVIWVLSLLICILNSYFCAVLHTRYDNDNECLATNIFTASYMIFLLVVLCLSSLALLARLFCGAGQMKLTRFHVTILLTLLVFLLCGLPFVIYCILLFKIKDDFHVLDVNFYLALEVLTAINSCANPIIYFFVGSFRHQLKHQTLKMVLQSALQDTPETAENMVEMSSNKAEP

neutrophils [3] = experiment: Neutrophil elastase release; format: cell-based; conditions: Mrgpra2 dKO mouse neutrophils; hBD3 0-10 μM or 10 μM mBD14, one hour; n=5
Outline: (§1)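 Bone marrow neutrophils were MACS-purified from 8-10-week-old C57BL/6J-background mice of both sexes, with >90% purity by flow cytometry. 2×10^5 cells in RPMI were incubated 1 h with 0, 1, 5 or 10 μM hBD3 or 10 μM mBD14, both dissolved in RPMI. Elastase and MPO in the supernatant were quantified by DuoSet sandwich ELISA.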

Mrgpra2b = target: T2, Mrgpra2b (Mus musculus, UniProt Q91WW4); experiment: FLIPR intracellular Ca2+ mobilization, HEK cells expressing Mrgpra2b; format: cell-based; conditions: for Mrgpra2 receptor activation: FLIPR Ca2+ mobilization, Figure S1E (negative peptides), Figure 1E
T2 sequence (Q91WW4 1-305): T1 sequence (Q91WW4 1-305)

neutrophils [4] = experiment: Neutrophil myeloperoxidase; format: cell-based; conditions: Mrgpra2 dKO mouse neutrophils; hBD3 0-10 μM or 10 μM mBD14, one hour; n=5
Outline: as §1

bone marrow neutrophils [5] = experiment: IL-1β and Cxcl2 release from neutrophils; format: cell-based, mouse
Outline: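 MACS-purified bone marrow neutrophils were primed with 1 μg/mL S. aureus lipoteichoic acid for 2 h. hBD3 or mBD14 was then added at 10 μM final. After a further 2 h, supernatants were collected and cells lysed in RIPA buffer. IL-1β and Cxcl2 were measured in both fractions by DuoSet ELISA. 5 mM ATP served as positive control.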

bone marrow neutrophils [6] = experiment: Proteome profiler array of neutrophil cytokines and chemokines; format: cell-based, mouse; conditions: S. aureus LTA 1 μg/mL alone (signal 1), vs control
S. aureus = experiment: Intradermal S. aureus skin infection, bacterial bioluminescence; format: in vivo, Staphylococcus aureus USA300 LAC::lux in mouse; conditions: 100ng each, co-injected with S. aureus; bioluminescence 24 hours post-infection; n=8-36
Mrgpra2b-GFP [7] = target: T3, Mrgpra2b-GFP (mouse, UniProt Q91WW4 1-305); experiment: flow cytometry on cells
T3 sequence (looked up): T1 sequence (Q91WW4 1-305)

MRGPRX3-FLAG (human) = MRGPRX3-FLAG (human) (UniProt Q96LB0)
Sequence of MRGPRX3-FLAG (human) (Q96LB0 whole entry): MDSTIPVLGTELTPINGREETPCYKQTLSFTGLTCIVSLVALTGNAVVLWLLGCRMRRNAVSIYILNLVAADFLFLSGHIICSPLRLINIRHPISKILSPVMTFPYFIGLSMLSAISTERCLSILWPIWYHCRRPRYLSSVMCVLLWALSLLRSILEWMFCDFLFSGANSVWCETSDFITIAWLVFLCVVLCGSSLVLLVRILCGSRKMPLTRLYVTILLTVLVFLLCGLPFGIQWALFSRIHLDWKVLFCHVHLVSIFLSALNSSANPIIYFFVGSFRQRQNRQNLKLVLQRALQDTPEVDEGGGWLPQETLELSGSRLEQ

[8] = ELISA, LTA 1 μg/mL 2 hours, then 10 μM hBD3 or mBD14 for 2 hours, n=5

CC(C)[C@H](NC(=O)c1ccc2ccccc2n1)C(=O)N[C@@H](CC(=O)O)C(=O)COc1c(F)cccc1F [Q-VD-OPh]
Inhibition of hBD3-mediated IL-1β release (bone marrow neutrophils [1]): inhibited; also recorded: effectively reduced IL-1β release from WT neutrophils in response to hBD3

C=C1C(=O)NC(C)C(=O)N(C)C(C)C(=O)NC(C(OC(=O)C(NC(C)=O)C(O)C(C)C)C(C)C)C(=O)N(C)C(C(C)OC)C(=O)OC(C)C(NC(C)=O)C(=O)OC(Cc2ccccc2)C(=O)N1C (stereo not shown) [YM-254890] (Ac-T[PhLac][NMeDha]A[NMeA][X1][NMeT](Me); ester 1-C; configuration not given here)
Inhibition of hBD3-mediated IL-1β release (bone marrow neutrophils [1]): inhibited

Biotin-GIINTLQKYYCRVRGGRCAVLSCLPKEEQIGKCSTRGRKCCRRKK (disulfide 11-40, 18-33, 23-41) [biotin-hBD3]
Co-precipitation with Mrgpra2b-GFP (Mrgpra2b-GFP [2]): co-precipitated only with Mrgpra2b-GFP; also recorded: could be co-precipitated

FLPKTLRKFFCRIRGGRCAVLNCLGKEEQIGRCSNSGRKCCRKKK (disulfide 11-40, 18-33, 23-41) [mBD14]
Elastase release, Mrgpra2 dKO neutrophils (neutrophils [3]): did not respond to hBD3 or mBD14 stimuli
EC50 (Mrgpra2b): 18.7 µM
Mrgpra2 receptor activation (Mrgpra2b): evoked robust receptor activation
MPO release, Mrgpra2 dKO neutrophils (neutrophils [4]): did not respond to hBD3 or mBD14 stimuli
Synthesis of IL-1β or Cxcl2, defensin alone (bone marrow neutrophils [5]; ELISA, total = secreted + intracellular, defensin alone, no LTA, n=5): did not induce the synthesis of IL-1β or Cxcl2
Cxcl2 release, LTA-primed Mrgpra2 dKO neutrophils (bone marrow neutrophils [5]; [8]): did not respond to hBD3 or mBD14
Cxcl2 release, LTA-primed WT neutrophils (bone marrow neutrophils [5]; [8]): released IL-1β and Cxcl2 in response to hBD3 or mBD14 stimuli; also recorded: significant increase in the amount of IL-1β and Cxcl2
IL-1β release, LTA-primed Mrgpra2 dKO neutrophils (bone marrow neutrophils [5]; [8]): did not respond to hBD3 or mBD14
IL-1β release, LTA-primed WT neutrophils (bone marrow neutrophils [5]; [8]): released IL-1β and Cxcl2 in response to hBD3 or mBD14 stimuli; also recorded: significant increase in the amount of IL-1β

KKINNPVSCLRKGGRCWNRCIGNTRQIGSCGVPFLKCCKRK (disulfide 9-37, 16-30, 20-38) [mBD3]
EC50 (Mrgpra2b): 42.8 µM

hBD1: Human peptide hBD1 (DHYNCVSSGGQCLYSACPIFTKIQGTCYRGKAKCCK; UniProt P60022 33-68, looked up)
Mrgpra2 receptor activation (Mrgpra2b): did not trigger receptor activation

hBD2: Human peptide, printed as 'hBD1, 2 and 4' (GIGDPVTCLKSGAICHPVFCPRRYKQIGTCGLPGTKCCKKP; UniProt O15263 24-64, looked up)
Mrgpra2 receptor activation (Mrgpra2b): did not trigger receptor activation

hBD4: Human peptide, printed as 'hBD1, 2 and 4' (EFELDRICGYGTARCRKKCRSQEYRIGRCPNTYACCLRKWDESLLNRTKP; UniProt Q8WTQ1 23-72, looked up)
Mrgpra2 receptor activation (Mrgpra2b): did not trigger receptor activation

lipoteichoic acid [LTA]
Production of pro-IL-1β by LTA (bone marrow neutrophils [1]; S. aureus LTA 1 μg/mL, WT and Mrgpra2 dKO neutrophils): induced the production of pro-IL-1β in both WT and Mrgpra2 dKO neutrophils
Release of IL-1ra, Ccl3, Ccl4, Cxcl2 and TNFα by LTA alone (bone marrow neutrophils [6]): triggered the release of more IL-1ra, Ccl3, Ccl4, Cxcl2 and TNFα compared to the control
IL-1β production and release by LTA alone (bone marrow neutrophils [5]; S. aureus LTA 1 μg/mL alone (signal 1), Figure 7A, D): induced the production of IL-1β, but the cytokine was not released from the cells
Priming effect of LTA, WT versus Mrgpra2 dKO neutrophils (bone marrow neutrophils [5]; S. aureus LTA 1 μg/mL, Figure 7A, C, D): did not differ between WT or Mrgpra2 dKO neutrophils

mBD1: mouse peptide mBD1 (DQYKCLQHGGFCLRSSCPSNTKLQGTCKPDKPNCCKS; UniProt P56386 33-69, looked up)
Mrgpra2 receptor activation (Mrgpra2b): did not trigger receptor activation

mBD2: mouse peptide, printed as 'mBD1, 2, 4' (AVGSLKSIGYEAELDHCHTNGGYCVRAICPPSARRPGSCFPEKNPCCKYMK; UniProt P82020 21-71, looked up)
Mrgpra2 receptor activation (Mrgpra2b): did not trigger receptor activation

B1: Cxcl2: recombinant mouse Cxcl2, R&D (protein, UniProt P10889 28-100, looked up)
C-X-C motif chemokine 2: AVVASELRCQCLKTLPRVDFKNIQSLSVTPPGPHCAQTEVIATLKGGQKVCLDPEAPLVQKIIQKILNKGKAN
Bacterial load / anti-S. aureus rescue, Def cKO mice (S. aureus): did not rescue Mrgpra2 or Def KO phenotypes; also recorded: did not alter the mutant phenotypes
Bacterial load / anti-S. aureus rescue, Mrgpra2 dKO mice (S. aureus): did not rescue Mrgpra2 or Def KO phenotypes; also recorded: did not alter the mutant phenotypes

B2: IL-1β: Recombinant IL-1β, R&D systems 401-ML (protein, UniProt P10749 118-269, looked up)
Interleukin-1 beta: VPIRQLHYRLRDEQQKSLVLSDPYELKALHLNGQNINQQVIFSMSFVQGEPSNDKIPVALGLKGKNLYLSCVMKDGTPTLQLESVDPKQYPKKKMEKRFVFNKIEVKSKVEFESAEFPNWYISTSQAEHKPVFLGNNSGQDIIDFTMESVSS
Bacterial load / anti-S. aureus rescue, Def cKO mice (S. aureus): rescued the anti-S. aureus defect of Mrgpra2 dKO and Def cKO mice; also recorded: significantly reduced the bacterial load
Bacterial load / anti-S. aureus rescue, Mrgpra2 dKO mice (S. aureus): rescued the anti-S. aureus defect of Mrgpra2 dKO and Def cKO mice; also recorded: significantly reduced the bacterial load

Biotin-GIINTLQKYYCRVRGGRCAVLSCLPKEEQIGKCSTRGRKCCRRKK (peptide, UniProt P81534 23-67, looked up, ends and bridges not checked) [N-terminal biotinylated human beta-defensin 3]
Kd (Mrgpra2b-GFP [7]): 15.9 µM

GIINTLQKYYCRVRGGRCAVLSCLPKEEQIGKCSTRGRKCCRRKK (ends and bridges not checked; cysteine pairing not given here) [Human beta-defensin 3]
EC50 of FLIPR intracellular calcium mobilization in HEK cells expressing MRGPRX3 (MRGPRX3-FLAG (human)): 10.8 µM
